One test relates to HeLa. Nature of the test: Cytotoxicity against human HeLa cells […] by MTT assay. The class given is functional, cell-based. (Tetrazolium dyes change colour on reduction, which living cells bring about.)
The test system of test [1] is A549. Put plainly: Induction of cell cycle arrest in human A549 cells assessed as G1 phase cells at 3 uM by FACS analysis (reference value: 85.33%). The class given is functional.
In test [2] the test system is A549. Put plainly: Induction of apoptosis in human A549 cells assessed as increase in caspase3 activity at 1 uM after 48 hrs relative to control. The class given is functional. The essentials:
(§1)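 A-549 cells were seeded at 2.5 × 10^6/well and treated 48 h alongside etoposide, then scraped and lysed on ice. Supernatant was mixed with 2X assay buffer and Ac-DEVD-AFC substrate for 1 h. Fluorescence (ex 400, em 505 nm) was read every 5 min, normalized to Bradford protein and expressed as fold over control. Two experiments, each in triplicate.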

The subject of test [3] is A549. Nature of the test: Induction of apoptosis in human A549 cells assessed as DNA fragmentation at 3 uM after 48 hrs by agarose gel electrophoretic analysis. It counts as functional, cell-based. The essentials: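 Cells were seeded at 1 × 10^6/well and grown 48 h, then treated 48 h. Cells were pelleted and lysed. Lysate was given SDS and RNase-A at 56 °C for 2 h, then proteinase K at 37 °C for 2 h. DNA was precipitated with ammonium acetate and cold ethanol, washed with 80% ethanol and dissolved in TE. Laddering was read on 2% agarose gel in TE; 50 bp marker.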

In test [4] the test system is A549. Put plainly: Induction of cell cycle arrest in human A549 cells assessed as S phase cells at 1 uM by FACS analysis (reference value: 3.69%). It counts as functional. (In general: In flow cytometry, cells or beads pass a laser one at a time.)
The test system of test [5] is A549. Put plainly: Induction of apoptosis in human A549 cells assessed as nuclear fragmentation at 1 uM after 24 hrs by Hoechst staining method. The class given is functional, cell-based. In short, it runs like this: (§2)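 Cells were seeded at 10,000 per coverslip and grown 24 h, then treated 24 h. Vehicle control was 0.001% DMSO; etoposide was the standard. Hoechst at […] with 4% paraformaldehyde was added for 30 min at 37 °C. Random fields were imaged by fluorescence microscopy and apoptotic cells scored manually by cytoplasmic condensation, apoptotic bodies, nuclear fragmentation and relative fluorescence.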

Test [6] relates to A549. Put plainly: Induction of cell cycle arrest in human A549 cells assessed as S phase cells at 3 uM by FACS analysis (reference value: 3.69%). The class given is functional.
The test system of test [7] is A549. Nature of the test: Induction of apoptosis in human A549 cells assessed as increase in caspase3 activity at 3 uM after 48 hrs relative to control. The class given is functional. The essentials: as §1
The subject of test [8] is A549. Nature of the test: Induction of cell cycle arrest in human A549 cells assessed as G2/M phase cells at 1 uM by FACS analysis (reference value: 9.89%). It counts as functional.
For test [9], the system named is A549. Put plainly: Induction of apoptosis in human A549 cells assessed as increase in fluorescence at 1 uM after 24 hrs by Hoechst staining method relative to control. It counts as functional, cell-based. In short, it runs like this:
as §2

The test system of test [10] is A549. Put plainly: Induction of cell cycle arrest in human A549 cells assessed as G2/M phase cells at 3 uM by FACS analysis (reference value: 9.89%). The class given is functional.
Test [11] concerns A549. Put plainly: Induction of cell cycle arrest in human A549 cells assessed as sub G1 phase cells at 1 uM by FACS analysis (reference value: 1.08%). The class given is functional.
Test [12] concerns A549. Nature of the test: Induction of apoptosis in human A549 cells assessed as apoptotic bodies at 1 uM after 24 hrs by Hoechst staining method. It counts as functional, cell-based. The essentials:
as §2

The subject of another test is HT-29. Put plainly: Cytotoxicity against human HT-29 cells after 72 hrs by MTT assay. The class given is functional, cell-based. As to conditions: HT-29, 72 h.
Test [13] deals with A549. Put plainly: Induction of apoptosis in human A549 cells assessed as cytoplasmic condensation at 3 uM after 24 hrs by Hoechst staining method. The class given is functional, cell-based. In short, it runs like this: as §2
The test system of another test is ACHN. Nature of the test: Cytotoxicity against human ACHN cells […] by MTT assay. It counts as functional, cell-based.
In the next test the test system is B16. Put plainly: Cytotoxicity against mouse B16 cells […] by MTT assay. The class given is functional, cell-based.
The test system of test [14] is A549. Put plainly: Induction of apoptosis in human A549 cells assessed as apoptotic bodies at 3 uM after 24 hrs by Hoechst staining method. The class given is functional, cell-based. In short, it runs like this:
as §2

Test [15] concerns A549. Nature of the test: Cytotoxicity against human A549 cells […] by MTT assay. The class given is functional, cell-based.
Test [16] has as its system A549. Nature of the test: Induction of cell cycle arrest in human A549 cells assessed as sub G1 phase cells at 3 uM by FACS analysis (reference value: 1.08%). The class given is functional.
In test [17] the test system is A549. Put plainly: Induction of apoptosis in human A549 cells assessed as cytoplasmic condensation at 1 uM after 24 hrs by Hoechst staining method. It counts as functional, cell-based. The essentials: as §2
Test [18] has as its system A549. Put plainly: Induction of apoptosis in human A549 cells assessed as nuclear fragmentation at 3 uM after 24 hrs by Hoechst staining method. The class given is functional, cell-based. In short, it runs like this: as §2
Test [19] concerns A549. Nature of the test: Induction of cell cycle arrest in human A549 cells assessed as G1 phase cells at 1 uM by FACS analysis (reference value: 85.33%). It counts as functional.
Test [20] concerns A549. Put plainly: Induction of apoptosis in human A549 cells assessed as increase in fluorescence at 3 uM after 24 hrs by Hoechst staining method relative to control. The class given is functional, cell-based. The essentials: as §2

Calls of active or inactive are those of the source. The rule behind the calls is not given here.

For the molecule `COc1cc([C@@H]2c3cc4c(cc3[C@@H](NC(=O)c3cc(-c5ccc(Cl)c(Cl)c5)[nH]n3)[C@H]3COC(=O)[C@H]23)OCO4)cc(OC)c1OC`, the IC50 (usually the point on the concentration scale where inhibition reaches its midpoint) in the test on HeLa was 9.3 µM; in the test with HT-29, 7.1 µM; in the test with ACHN, 15.9 µM; in the test on B16, 9.5 µM; with A549 [15], 2.1 µM. Further, the Activity in the test on A549 [1] is on record as 27.71%; with A549 [4], 2.27%; in the test with A549 [6] it was 8.96%; with A549 [8] it was 27.68%; with A549 [10], 61.28%; with A549 [11] it was 6.77%. Also, the Activity in the test on A549 [16] is given as 2.05%; in the test on A549 [19], 63.35%. Moreover, the “fold change (FC)” value in the test with A549 [2] is on record as 4; in the test with A549 [7] it was 6. Further, the result with A549 [3], in the test on A549 [5], with A549 [9], with A549 [12], in the test with A549 [13] and with A549 [14] was Active. The outcome in the test with A549 [17], with A549 [18] and in the test on A549 [20] was Active.
`COc1cc([C@@H]2c3cc4c(cc3[C@@H](O[C@@H]3O[C@@H]5CO[C@@H](C)O[C@H]5[C@H](O)[C@H]3O)[C@H]3COC(=O)[C@H]23)OCO4)cc(OC)c1O` [ETOPOSIDE]: the half-maximal inhibitory concentration (IC50) with HeLa was determined as 1.52 µM; with B16, 1.39 µM; with A549 [15], 2.8 µM. Further, the Activity with A549 [1] was found to be 31.49%; in the test on A549 [4] it was 4.1%; in the test with A549 [6], 2.42%; with A549 [8], 32.33%; in the test on A549 [10], 57.86%; in the test on A549 [11], 1.25%. The Activity in the test with A549 [16] stood at 8.3%; with A549 [19], 62.32%. The result in the test with A549 [3], with A549 [13], with A549 [14], in the test with A549 [18] and in the test with A549 [20] was Active. Moreover, in the test with A549 [7], the “fold change (FC)” value came out at 6.

These data come from ChEMBL document CHEMBL2311264, “Synthesis and anticancer activity of heteroaromatic linked 4β-amido podophyllotoxins as apoptotic inducing agents” (Bioorg Med Chem Lett, 2013).
